In ChEMBL document CHEMBL4261610, “Structure-activity relationships of pyrazole-4-carbodithioates as antibacterials against methicillin-resistant Staphylococcus aureus” (Bioorg Med Chem Lett, 2018):
In brackets after ≈: the same amount, converted by molar mass. Activity calls are given as the source filed them. No cut-off for these calls is given here.

What was measured:
Staphylococcus aureus [1] = experiment: Antibacterial activity against methicillin-resistant Staphylococcus aureus MW2 after 24 hrs by two-fold broth microdilution method; assay type: functional; settings: MW2, 24 h
In short: (§1)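 Read-out is the minimum inhibitory concentration against MRSA strain MW2, expressed in μg/mL.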

[2] = Cytotoxicity against human HKC8 cells after 24 hrs by WST1 assay; assay type: cell-based; settings: HKC8, 24 h
In short: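 Human HKC-8 cells were exposed to compound, and cytotoxicity was reported as IC₅₀ in μg/mL.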

[3] = Selectivity index, ratio of IC50 for human HKC8 cells to MIC for methicillin-resistant Staphylococcus aureus MW2; assay type: toxicity; settings: read-out: Selectivity Index
In short: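 Ratio of the cytotoxic IC50 in human HKC-8 kidney cells to the MIC against MRSA MW2. Both values are in μg/mL and were measured in this work.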

dsDNA [4] = experiment: Binding affinity to Rt1 double stranded DNA (unknown origin) at DNA to compound ratio of 1:2.5 to 1:10 after 20 mins by ESI-MS analysis; assay type: nucleic-acid assay
dsDNA [5] = experiment: Binding affinity to D2 double stranded DNA (unknown origin) at DNA to compound ratio of 1:2.5 to 1:10 after 20 mins by ESI-MS analysis; assay type: nucleic-acid assay
dsDNA [6] = experiment: Binding affinity to Dst double stranded DNA (unknown origin) at DNA to compound ratio of 1:2.5 to 1:10 after 20 mins by ESI-MS analysis; assay type: nucleic-acid assay
Quadruplex DNA [7] = experiment: Binding affinity to ER03 quadruplex DNA (unknown origin) at DNA to compound ratio of 1:2.5 to 1:10 after 20 mins by ESI-MS analysis; assay type: nucleic-acid assay
DNA = experiment: Binding affinity to ER04 single stranded DNA (unknown origin) at DNA to compound ratio of 1:2.5 to 1:10 after 20 mins by ESI-MS analysis; assay type: nucleic-acid assay
Quadruplex DNA [8] = experiment: Binding affinity to G5 quadruplex DNA (unknown origin) at DNA to compound ratio of 1:2.5 to 1:10 after 20 mins by ESI-MS analysis; assay type: nucleic-acid assay
[9] = Binding affinity to RNA oligonucleotide (unknown origin)
In short: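 RNA oligonucleotides were incubated with compound, and adduct formation was examined by ESI mass spectrometry.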

[10] = Inhibition of DNA replication in cell-free system at >160 uM using 5'-flap-primed M13 ssDNA template/dNTP pretreated for 5 mins followed by DNA addition and measured after 20 mins by helicase-independent polymerase3 primer extension-strand displacement rolling circle assay; assay type: functional
In short: (§2)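 The cell-free bacterial replication system holds all enzymes, ancillary proteins, nucleotide precursors and DNA template needed to duplicate circular bacterial DNA. Covalent reaction with any component would read out as loss of replication.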

[11] = Inhibition of DNA replication in cell-free system at <640 uM using 5'-flap-dsDNA template/dNTP after 20 mins by helicase-dependent leading strand rolling circle replication assay; assay type: functional; in short: as §2
[12] = Inhibition of RNA transcription in cell-free system; assay type: functional
Staphylococcus aureus [13] = experiment: Antibacterial activity against methicillin-resistant Staphylococcus aureus MW2; assay type: functional; in short: as §1

Structure (SMILES) | MIC (Staphylococcus aureus [1]) | IC50 [2] | selectivity ratio [3] | other results
CCCNC(=S)c1c(C)nn(-c2ccccc2)c1O | > 64 µg/mL | – | – | –
CCCSC(=S)c1c(-c2ccc(C)cc2)nn(-c2ccccc2)c1O | 1 to 2 µg/mL (≈ 2.71 to 5.43 µM) | 8 µg/mL (≈ 21.7 µM) | 4 to 8 | –
Cc1nn(-c2ccccc2)c(O)c1C(=S)Sc1cccnc1 | 16 to 32 µg/mL (≈ 48.9 to 97.7 µM) | – | – | –
CCCSC(=S)c1c(-c2ccc(C#N)cc2)nn(-c2ccccc2)c1O | 2 µg/mL (≈ 5.27 µM) | – | – | –
CCCSC(=S)c1c(-c2ccc(Cl)cc2)nn(-c2ccccc2)c1O | 0.5 to 1 µg/mL (≈ 1.29 to 2.57 µM) | 4 µg/mL (≈ 10.3 µM) | 4 to 8 | –
C=CCSC(=S)c1c(C)nn(-c2ccccc2)c1O | 4 to 8 µg/mL (≈ 13.8 to 27.5 µM) | 16 to 32 µg/mL (≈ 55.1 to 110 µM) | 2 to 4 | –
CCCSC(=S)c1c(C)nn(-c2ccc(Cl)cc2)c1O | 2 to 4 µg/mL (≈ 6.12 to 12.2 µM) | – | – | –
CSC(SC)=C1C(=O)N(c2ccccc2)N=C1C | > 64 µg/mL | – | – | –
CCCSC(=S)c1c(C)nn(-c2ccccc2)c1O | 4 µg/mL (≈ 13.7 µM) | 4 µg/mL (≈ 13.7 µM) | 1 | Activity (dsDNA [4]): inactive; Activity (dsDNA [5]): inactive; Activity (dsDNA [6]): inactive; Activity (Quadruplex DNA [7]): inactive; Activity (DNA): inactive; Activity (Quadruplex DNA [8]): inactive; Activity [9]: inactive; inhibition [10]: Active; inhibition [11]: inactive; inhibition [12]: inactive; MIC (Staphylococcus aureus [13]): 4 µg/mL (≈ 13.7 µM)
CCCSC(=S)c1c(C)nn(-c2ccc(F)cc2)c1O | 2 to 4 µg/mL (≈ 6.44 to 12.9 µM) | – | – | –
CCCSC(=S)c1c(C)nn(-c2ccc(OC)cc2)c1O | 8 µg/mL (≈ 24.8 µM) | – | – | –
CCCSC(=S)c1c(-c2ccc(F)cc2)nn(-c2ccccc2)c1O | 1 µg/mL (≈ 2.68 µM) | 4 µg/mL (≈ 10.7 µM) | 4 | –
CSC(=S)c1c(C)nn(-c2ccccc2)c1O | 16 µg/mL (≈ 60.5 µM) | 16 µg/mL (≈ 60.5 µM) | 1 | –
CCCSC(=S)c1c(C)nn(-c2ccc(C#N)cc2)c1O | 2 µg/mL (≈ 6.3 µM) | – | – | –
Cc1nn(-c2ccccc2)c(O)c1C(=S)SCc1ccccc1 | 2 to 4 µg/mL (≈ 5.87 to 11.7 µM) | 32 µg/mL (≈ 94 µM) | 8 to 16 | –
CCCSC(=S)c1c(C)nn(-c2ccc([N+](=O)[O-])cc2)c1O | 0.5 to 1 µg/mL (≈ 1.48 to 2.96 µM) | 0.5 to 1 µg/mL (≈ 1.48 to 2.96 µM) | 1 | –
CCCCSC(=S)c1c(C)nn(-c2ccccc2)c1O | 2 to 4 µg/mL (≈ 6.53 to 13.1 µM) | 4 µg/mL (≈ 13.1 µM) | 1 to 2 | –
CCCSC(=S)c1c(-c2ccc(Br)cc2)nn(-c2ccccc2)c1O | 0.5 µg/mL (≈ 1.15 µM) | – | – | –
CCCSC(=S)c1c(C)nn(-c2ccc(C)cc2)c1O | 4 µg/mL (≈ 13.1 µM) | – | – | –
CCCSC(=S)c1c(-c2ccc([N+](=O)[O-])cc2)nn(-c2ccccc2)c1O | 1 µg/mL (≈ 2.5 µM) | 0.5 µg/mL (≈ 1.25 µM) | 0.5 | –
CCCSC(=S)c1c(-c2ccc(C(F)(F)F)cc2)nn(-c2ccccc2)c1O | 32 to 64 µg/mL (≈ 75.7 to 151 µM) | – | – | –
CCCSC(=S)c1c(-c2ccccc2)nn(-c2ccccc2)c1O | 2 µg/mL (≈ 5.64 µM) | 32 µg/mL (≈ 90.3 µM) | 16 | –
CCCSC(=S)c1c(-c2ccc(OC)cc2)nn(-c2ccccc2)c1O | 2 µg/mL (≈ 5.2 µM) | 8 µg/mL (≈ 20.8 µM) | 4 | –
CCCSC(=S)c1c(C)nn(-c2ccc(Br)cc2)c1O | 1 to 2 µg/mL (≈ 2.69 to 5.39 µM) | – | – | –
CCSC(=S)c1c(C)nn(-c2ccccc2)c1O | 8 µg/mL (≈ 28.7 µM) | 8 µg/mL (≈ 28.7 µM) | 1 | –
CCCNC(=O)c1c(C)nn(-c2ccccc2)c1O | > 64 µg/mL | – | – | –
CCCOC(=O)c1c(C)nn(-c2ccccc2)c1O | > 64 µg/mL | – | – | –
